Data taken from ChEMBL document CHEMBL1136924 (J Med Chem, 2009).
Calls of active or inactive are those of the source.

Columns and labels:
[1] = biological target: T1, 5-hydroxytryptamine receptor 3A (Rattus norvegicus, UniProt P35563); assay: Displacement of [3H]LY278584 from 5HT3 receptor in rat cortical homogenate
T1 sequence (P35563 whole entry): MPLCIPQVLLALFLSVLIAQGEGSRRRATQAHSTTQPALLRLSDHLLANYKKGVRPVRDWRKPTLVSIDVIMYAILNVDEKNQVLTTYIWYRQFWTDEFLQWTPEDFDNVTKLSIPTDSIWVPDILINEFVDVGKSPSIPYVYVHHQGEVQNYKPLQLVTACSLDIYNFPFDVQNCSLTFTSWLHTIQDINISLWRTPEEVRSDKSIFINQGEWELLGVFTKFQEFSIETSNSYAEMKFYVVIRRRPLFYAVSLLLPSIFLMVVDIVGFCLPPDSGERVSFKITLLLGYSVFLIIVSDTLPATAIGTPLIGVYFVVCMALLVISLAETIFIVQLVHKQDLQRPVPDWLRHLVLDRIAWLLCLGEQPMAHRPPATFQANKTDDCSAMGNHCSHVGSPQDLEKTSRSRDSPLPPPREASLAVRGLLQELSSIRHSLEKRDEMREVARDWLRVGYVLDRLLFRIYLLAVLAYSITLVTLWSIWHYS

[2] = biological target: T2, 5-hydroxytryptamine receptor 3A (Cavia porcellus) (UniProt O70212); assay: Agonist activity at 5HT3 receptor in voltage-stimulated guinea pig left atrium assessed as positive inotropic potency at 100 uM; format: functional, tissue-based; details: Cardiac atrium
T2 sequence (whole entry): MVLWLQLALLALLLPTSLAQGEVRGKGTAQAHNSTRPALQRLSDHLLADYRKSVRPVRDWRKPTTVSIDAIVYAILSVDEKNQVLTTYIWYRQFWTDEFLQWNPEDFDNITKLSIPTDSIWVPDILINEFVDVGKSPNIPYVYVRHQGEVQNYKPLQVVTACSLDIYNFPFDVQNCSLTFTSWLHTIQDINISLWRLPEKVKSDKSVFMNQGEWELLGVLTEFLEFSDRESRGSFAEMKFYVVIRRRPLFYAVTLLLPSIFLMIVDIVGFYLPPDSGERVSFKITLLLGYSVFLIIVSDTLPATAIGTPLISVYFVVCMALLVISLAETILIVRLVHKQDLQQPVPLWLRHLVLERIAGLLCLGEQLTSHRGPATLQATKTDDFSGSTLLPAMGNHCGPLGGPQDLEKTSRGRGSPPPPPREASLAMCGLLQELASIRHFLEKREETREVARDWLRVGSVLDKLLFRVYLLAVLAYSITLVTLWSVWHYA
Method in brief: (§1)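 Guinea pig left and right atria were hung in a 15 mL bath of PSS (pH 7.4, 95% O2-5% CO2, 35 °C) with ketanserin 1 µM. The right atrium beat spontaneously; the left was paced at 1 Hz. Cumulative doses (0.1-100 µM; DMSO ≤0.3%) were added after 45-60 min stabilization. Rate or isometric force was recorded. EC50 came from Probit analysis, n≥4. Intrinsic activity was taken relative to 5-HT.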

[3] = biological target: T2, 5-hydroxytryptamine receptor 3A (Cavia porcellus); assay: Agonist activity at 5HT3 receptor in spontaneously beating guinea pig right atrium assessed as positive chronotropic potency at 100 uM; format: functional, tissue-based; details: Cardiac atrium; method in brief: as §1
[4] = biological target: T2, 5-hydroxytryptamine receptor 3A (Cavia porcellus); assay: Agonist activity at 5HT3 receptor in guinea pig thoracic aorta assessed as positive contractility potency at 100 uM; format: functional, tissue-based
Method in brief: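 Guinea pig aortic helicoidal strips in PSS at 35 °C, aerated, under 1 g resting force, washed every 20 min for 1 h. Compounds added cumulatively 0.1-100 µM (DMSO vehicle); isometric contraction recorded.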

[5] = biological target: T3, 5-hydroxytryptamine receptor 3A (Cavia porcellus, UniProt O70212); assay: Antagonist activity at 5HT3 receptor in spontaneously beating guinea pig right atrium assessed as inhibition of serotonin-induced maximum response by noncompetitive binding assay; format: tissue-based, Cardiac atrium
T3 sequence (O70212 whole entry): T2 sequence (whole entry)
Method in brief: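 Spontaneously beating guinea pig right atrium; 5-HT concentration-response curves (0.001-1.0 µM) before and after 30 min antagonist exposure at three concentrations. IC50 is inhibition of 50% of maximal 5-HT response, Probit analysis, n = 4-6.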

[6] = biological target: T1, 5-hydroxytryptamine receptor 3A; assay: Displacement of [3H]zacopride from 5HT3 receptor in rat cortex
[7] = biological target: T4, 5-hydroxytryptamine receptor 1A (Rattus norvegicus, UniProt P19327); assay: Displacement of [3H]8-OHDPAT from 5HT1A receptor in rat hippocampus; format: tissue-based
T4 sequence (P19327 whole entry): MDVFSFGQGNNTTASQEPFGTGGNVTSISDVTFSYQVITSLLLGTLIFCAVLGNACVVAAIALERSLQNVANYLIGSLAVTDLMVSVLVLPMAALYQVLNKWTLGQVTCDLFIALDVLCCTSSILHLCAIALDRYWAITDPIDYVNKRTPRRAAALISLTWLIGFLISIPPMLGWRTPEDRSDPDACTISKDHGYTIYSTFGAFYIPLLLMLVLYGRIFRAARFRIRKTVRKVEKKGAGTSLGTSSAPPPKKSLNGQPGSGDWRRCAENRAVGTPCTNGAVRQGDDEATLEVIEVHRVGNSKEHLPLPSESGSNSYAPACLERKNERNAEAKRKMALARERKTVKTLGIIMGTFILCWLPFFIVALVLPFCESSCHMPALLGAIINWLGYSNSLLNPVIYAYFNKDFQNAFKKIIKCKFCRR

[8] = biological target: 5-hydroxytryptamine receptor 2A (Rattus norvegicus, UniProt P14842); assay: Displacement of [3H]ketanserin from 5HT2A receptor in rat cortex
[9] = biological target: 5-hydroxytryptamine receptor 4 (Cavia porcellus, UniProt O70528); assay: Displacement of [3H]GR-113808 from 5HT4 receptor in guinea pig striatum
[10] = biological target: T5, Adrenergic receptor alpha-1 (Rattus norvegicus, UniProt P15823+P23944+P43140); assay: Displacement of [3H]prazosin from adrenergic alpha1 receptor in rat cortex
T5 sequence (P15823 whole entry): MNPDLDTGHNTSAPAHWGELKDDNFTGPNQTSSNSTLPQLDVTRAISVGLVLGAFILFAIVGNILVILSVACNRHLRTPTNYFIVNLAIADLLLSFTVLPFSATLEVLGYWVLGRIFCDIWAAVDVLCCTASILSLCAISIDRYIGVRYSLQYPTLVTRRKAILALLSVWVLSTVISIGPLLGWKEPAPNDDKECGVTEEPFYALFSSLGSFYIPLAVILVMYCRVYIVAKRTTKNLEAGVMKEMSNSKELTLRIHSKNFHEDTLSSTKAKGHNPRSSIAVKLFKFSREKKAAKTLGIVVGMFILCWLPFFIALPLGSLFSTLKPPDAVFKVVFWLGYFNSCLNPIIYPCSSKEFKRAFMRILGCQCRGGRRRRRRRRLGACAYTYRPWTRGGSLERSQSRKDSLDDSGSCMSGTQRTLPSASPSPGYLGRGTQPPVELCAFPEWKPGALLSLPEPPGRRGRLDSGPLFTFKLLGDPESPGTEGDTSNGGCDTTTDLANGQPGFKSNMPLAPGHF
T5 sequence (P23944 whole entry): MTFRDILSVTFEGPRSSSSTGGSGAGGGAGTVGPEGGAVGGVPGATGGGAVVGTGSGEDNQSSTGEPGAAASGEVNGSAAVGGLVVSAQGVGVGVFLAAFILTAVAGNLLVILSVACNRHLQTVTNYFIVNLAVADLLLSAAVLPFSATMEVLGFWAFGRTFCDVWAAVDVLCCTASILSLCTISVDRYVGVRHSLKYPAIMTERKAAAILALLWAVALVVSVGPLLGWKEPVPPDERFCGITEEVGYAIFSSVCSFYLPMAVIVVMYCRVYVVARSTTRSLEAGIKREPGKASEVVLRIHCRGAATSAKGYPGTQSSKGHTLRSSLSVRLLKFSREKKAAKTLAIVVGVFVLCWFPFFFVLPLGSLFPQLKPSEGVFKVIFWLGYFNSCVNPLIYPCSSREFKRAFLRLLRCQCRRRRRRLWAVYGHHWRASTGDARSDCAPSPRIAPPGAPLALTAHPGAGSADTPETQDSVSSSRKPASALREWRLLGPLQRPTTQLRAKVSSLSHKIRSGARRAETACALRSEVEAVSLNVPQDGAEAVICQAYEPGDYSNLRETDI
T5 sequence (P43140 whole entry): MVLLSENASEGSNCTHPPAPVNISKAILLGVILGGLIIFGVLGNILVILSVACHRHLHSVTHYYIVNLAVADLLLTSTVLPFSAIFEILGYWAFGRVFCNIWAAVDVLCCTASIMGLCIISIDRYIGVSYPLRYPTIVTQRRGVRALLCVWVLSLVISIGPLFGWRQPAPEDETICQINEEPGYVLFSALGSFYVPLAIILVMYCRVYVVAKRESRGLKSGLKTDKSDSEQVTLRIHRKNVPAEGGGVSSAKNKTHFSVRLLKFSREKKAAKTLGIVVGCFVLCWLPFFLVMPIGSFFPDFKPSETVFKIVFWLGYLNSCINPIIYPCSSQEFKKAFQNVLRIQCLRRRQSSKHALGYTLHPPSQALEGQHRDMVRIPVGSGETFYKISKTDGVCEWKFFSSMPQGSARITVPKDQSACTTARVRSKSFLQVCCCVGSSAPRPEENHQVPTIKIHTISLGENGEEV

[11] = biological target: T6, Alpha-2A adrenergic receptor (Rattus norvegicus, UniProt P22909); assay: Displacement of [3H]RX821002 from adrenergic alpha2 receptor in rat cortex
T6 sequence (P22909 whole entry): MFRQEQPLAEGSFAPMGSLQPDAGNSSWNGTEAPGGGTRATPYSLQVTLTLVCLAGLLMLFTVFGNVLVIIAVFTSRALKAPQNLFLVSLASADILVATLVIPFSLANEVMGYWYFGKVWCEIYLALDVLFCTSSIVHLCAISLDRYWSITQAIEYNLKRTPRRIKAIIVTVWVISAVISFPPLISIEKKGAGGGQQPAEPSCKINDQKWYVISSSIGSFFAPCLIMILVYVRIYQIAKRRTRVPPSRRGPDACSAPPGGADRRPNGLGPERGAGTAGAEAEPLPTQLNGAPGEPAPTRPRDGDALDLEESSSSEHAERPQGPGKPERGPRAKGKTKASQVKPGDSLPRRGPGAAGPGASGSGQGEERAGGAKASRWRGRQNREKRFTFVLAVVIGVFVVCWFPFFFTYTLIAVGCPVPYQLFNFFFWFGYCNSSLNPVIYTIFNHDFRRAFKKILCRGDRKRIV

D(1A) dopamine receptor = D(1A) dopamine receptor (Rattus norvegicus, UniProt P18901); assay: Displacement of [3H]SCH-23390 from dopamine D1 receptor in rat striatum
D(2) dopamine receptor = D(2) dopamine receptor (Rattus norvegicus, UniProt P61169); assay: Displacement of [3H]spiperone from dopamine D2 receptor in rat striatum
[12] = biological target: Muscarinic acetylcholine receptor; assay: Displacement of [3H]QNB from muscarinic receptor in rat cortex
[13] = biological target: T2, 5-hydroxytryptamine receptor 3A (Cavia porcellus); assay: Agonist activity at 5HT3 receptor in spontaneously beating guinea pig right atrium assessed as positive chronotropic potency; format: functional, tissue-based; details: Cardiac atrium
Method in brief: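 Isolated guinea pig atria in PSS (Tyrode) with ketanserin 1 µM, 95% O2-5% CO2, pH 7.4, 35 °C. Right atrium beating spontaneously (rate); left atrium paced 1 Hz, 0.6-0.8 ms pulses near 50% threshold (force). Isometric recording after 45-60 min stabilization.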

[14] = biological target: T2, 5-hydroxytryptamine receptor 3A (Cavia porcellus); assay: Intrinsic activity at 5HT3 receptor in spontaneously beating guinea pig right atrium assessed as positive chronotropic potency relative to serotonin; details: Cardiac atrium; method in brief: as §1
Rattus norvegicus = assay: Antagonist activity at 5HT3 receptor in iv dosed urethane-anesthetized Sprague-Dawley rat assessed as inhibition of 1-phenylbiguanide-induced bradycardia administered 5 mins before 1-phenylbiguanide challenge measured after 5 to 30 mins post-treatment by von Bezold-Jarisch reflex test; format: functional

5-hydroxytryptamine receptor 4, sequence (O70528 whole entry): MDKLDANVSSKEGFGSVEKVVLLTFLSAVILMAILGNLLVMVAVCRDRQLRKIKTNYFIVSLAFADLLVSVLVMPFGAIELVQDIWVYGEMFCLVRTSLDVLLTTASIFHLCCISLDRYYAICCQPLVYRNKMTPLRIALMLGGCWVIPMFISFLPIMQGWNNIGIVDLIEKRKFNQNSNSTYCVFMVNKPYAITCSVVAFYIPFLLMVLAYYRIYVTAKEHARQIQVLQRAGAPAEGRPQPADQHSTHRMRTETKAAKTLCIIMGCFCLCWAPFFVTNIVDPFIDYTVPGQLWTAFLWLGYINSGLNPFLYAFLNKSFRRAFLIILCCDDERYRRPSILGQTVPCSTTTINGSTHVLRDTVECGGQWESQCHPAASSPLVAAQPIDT
5-hydroxytryptamine receptor 2A, sequence (P14842 whole entry): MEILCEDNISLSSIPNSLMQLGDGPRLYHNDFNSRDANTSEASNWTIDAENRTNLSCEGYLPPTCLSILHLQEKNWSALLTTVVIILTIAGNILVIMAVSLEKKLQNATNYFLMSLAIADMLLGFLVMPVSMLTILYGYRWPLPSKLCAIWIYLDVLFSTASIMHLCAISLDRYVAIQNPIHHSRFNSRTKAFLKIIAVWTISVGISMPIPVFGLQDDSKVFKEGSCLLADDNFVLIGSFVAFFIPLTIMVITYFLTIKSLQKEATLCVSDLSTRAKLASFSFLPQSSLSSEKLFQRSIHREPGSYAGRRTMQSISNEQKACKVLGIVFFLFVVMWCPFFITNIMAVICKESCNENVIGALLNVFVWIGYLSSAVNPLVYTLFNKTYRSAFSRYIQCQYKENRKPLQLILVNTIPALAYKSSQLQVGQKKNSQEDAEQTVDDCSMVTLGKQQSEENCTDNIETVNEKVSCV
D(2) dopamine receptor, sequence (P61169 whole entry): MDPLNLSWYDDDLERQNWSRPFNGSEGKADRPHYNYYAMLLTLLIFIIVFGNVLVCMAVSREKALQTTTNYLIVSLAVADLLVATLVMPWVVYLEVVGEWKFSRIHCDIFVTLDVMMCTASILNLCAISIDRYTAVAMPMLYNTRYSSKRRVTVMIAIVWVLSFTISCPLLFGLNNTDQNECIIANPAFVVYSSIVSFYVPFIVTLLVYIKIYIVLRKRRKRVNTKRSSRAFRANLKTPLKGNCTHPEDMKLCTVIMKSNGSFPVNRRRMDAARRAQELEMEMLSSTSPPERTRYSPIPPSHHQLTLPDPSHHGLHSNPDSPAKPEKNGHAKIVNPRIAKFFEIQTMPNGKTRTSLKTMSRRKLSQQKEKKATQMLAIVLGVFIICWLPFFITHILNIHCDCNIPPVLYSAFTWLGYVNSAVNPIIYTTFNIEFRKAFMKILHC
D(1A) dopamine receptor, sequence (P18901 whole entry): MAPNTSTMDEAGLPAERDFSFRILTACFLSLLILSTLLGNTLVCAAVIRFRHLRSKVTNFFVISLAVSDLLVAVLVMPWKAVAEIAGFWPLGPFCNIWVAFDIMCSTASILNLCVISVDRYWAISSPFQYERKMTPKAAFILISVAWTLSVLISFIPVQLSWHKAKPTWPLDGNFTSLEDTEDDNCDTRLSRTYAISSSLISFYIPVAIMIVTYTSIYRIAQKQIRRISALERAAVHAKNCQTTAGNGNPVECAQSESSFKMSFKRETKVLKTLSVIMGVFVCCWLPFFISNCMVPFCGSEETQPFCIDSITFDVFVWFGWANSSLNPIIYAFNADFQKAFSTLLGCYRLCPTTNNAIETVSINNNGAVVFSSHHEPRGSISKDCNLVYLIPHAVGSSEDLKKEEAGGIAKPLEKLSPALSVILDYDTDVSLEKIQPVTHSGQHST

## O=C(O)CN1CCN(c2nc3cc(O)ccc3n3cccc23)CC1
[1]
  Ki: 2.1 nM

## Fc1ccc2c(c1)nc(N1CCN(Cc3nnc[nH]3)CC1)c1cccn12
[1]
  Ki: 3.4 nM
[2]
  pD2: inactive
[3]
  pD2: inactive
[4]
  pD2: inactive
[5]
  IC50: 8510 nM

## O=c1[nH]nc(CN2CCN(c3nc4cc(F)ccc4n4cccc34)CC2)o1
[1]
  Ki: 127 nM

## CS(=O)(=O)NC(=O)CN1CCN(c2nc3cc(F)ccc3n3cccc23)CC1
[1]
  Ki: 246 nM

## Fc1ccc2c(c1)nc(N1CCN(Cc3ccccc3)CC1)c1cccn12
[6]
  Ki: 13 nM

## Cc1cccc2nc(N3CCN(C(CO)c4ccccc4)CC3)c3cccn3c12 (stereo not given)
[1]
  Ki: 79 nM

## N[C@H](CN1CCN(c2nc3cc(F)ccc3n3cccc23)CC1)C(=O)O
[1]
  Ki: 1.2 nM
[7]
  Ki: 480 nM
[8]
  Ki: > 10000 nM
[9]
  Ki: > 10000 nM
[10]
  Ki: > 10000 nM
[11]
  Ki: > 10000 nM
D(1A) dopamine receptor
  Ki: > 10000 nM
D(2) dopamine receptor
  Ki: > 10000 nM
[12]
  Ki: > 10000 nM

## Cc1cccc2nc(N3CCN(CC(=O)NO)CC3)c3cccn3c12
[1]
  Ki: 3 nM

## CN1CCN(c2nc3cc(F)ccc3n3cccc23)CC1
[1]
  Ki: 0.8 nM
[7]
  Ki: 138 nM
[8]
  Ki: 124 nM
[9]
  Ki: > 10000 nM
[2]
  pD2: inactive
[13]
  pD2: 6.79
[14]
  Intrinsic activity: 0.6
[4]
  pD2: inactive
Rattus norvegicus
  ID50: Dose-dependent effect
Rattus norvegicus; read-out: ID50 (the source's name)
  ED50: 0.6 mg/kg
